Measurements from ChEMBL document CHEMBL1770122, “Synthesis, antibacterial and antimycobacterial activities of some new 4-aryl/heteroaryl-2,6-dimethyl-3,5-bis-N-(aryl)-carbamoyl-1,4-dihydropyridines” (2011).
Converted amounts (≈) assume the structure as drawn. The source made the active and inactive calls. The rule behind the calls is not given here.

Legend:
[1] = test system: Proteus vulgaris; assay: Antimicrobial activity against Proteus vulgaris NCIM 2027/ATCC 13315 at 1000 ug/mL after 24 hrs by disc diffusion method; type: functional, organism-based
[2] = test system: Bacillus subtilis; assay: Antimicrobial activity against Bacillus subtilis NCIM 2063/ATCC 6633 at 50 ug/mL after 24 hrs by disc diffusion method; type: functional; conditions: NCIM 2063/ATCC 6633, 24 h, read-out: DIZ
Summary of the method: (§1)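 NCIM cultures were used. Test solutions in DMSO, diluted from a 1 mg mL-1 stock to 12.5, 25 or 50 µg mL-1, were loaded onto sterile 5 mm filter-paper discs and dried. Nutrient agar was spread with 100 µL of 24 h bacterial suspension (10^8 cells mL-1). Incubation was 37 ± 1 °C for 24 h, and inhibition-zone diameter was read. DMSO served as control, with tetracyclin and streptomycin (50 µg mL-1) discs as standards. Triplicate, averaged.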

[3] = test system: Staphylococcus aureus; assay: Antimicrobial activity against methicillin-resistant Staphylococcus aureus at 1000 ug/mL after 24 hrs by disc diffusion method; type: functional; conditions: for zone of inhibition at 1000 µg/mL: read-out: DIZ
Summary of the method: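 Disc diffusion on nutrient agar. Compound at 1 mg mL-1 (1000 µg mL-1) in DMSO was loaded onto 5 mm sterile filter-paper discs and dried. Plates were spread with 100 µL of a 24 h culture at 10^8 cells mL-1. Incubated at 37 ± 1 °C for 24 h; inhibition zone diameters recorded. DMSO control disc. Triplicate, averaged.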

[4] = test system: Bacillus subtilis; assay: Antimicrobial activity against Bacillus subtilis NCIM 2063/ATCC 6633 at 1000 ug/mL after 24 hrs by disc diffusion method; type: functional, organism-based
[5] = test system: Escherichia coli; assay: Antimicrobial activity against Escherichia coli NCIM 2068/ATCC 11105 at 1000 ug/mL after 24 hrs by disc diffusion method; type: functional, organism-based
[6] = test system: Staphylococcus aureus; assay: Antimicrobial activity against Staphylococcus aureus NCIM 2079/ATCC 6538P at 50 ug/mL after 24 hrs by disc diffusion method; type: functional; conditions: read-out: DIZ; summary of the method: as §1
[7] = test system: Proteus vulgaris; assay: Antimicrobial activity against Proteus vulgaris NCIM 2027/ATCC 13315 at 50 ug/mL after 24 hrs by disc diffusion method; type: functional; conditions: NCIM 2027/ATCC 13315, 24 h, read-out: DIZ; summary of the method: as §1
[8] = test system: Escherichia coli; assay: Antimicrobial activity against Escherichia coli NCIM 2068/ATCC 11105 at 50 ug/mL after 24 hrs by disc diffusion method; type: functional; conditions: NCIM 2068/ATCC 11105, 24 h, read-out: DIZ; summary of the method: as §1
[9] = test system: Staphylococcus aureus; assay: Antimicrobial activity against methicillin-resistant Staphylococcus aureus at 50 ug/mL after 24 hrs by disc diffusion method; type: functional, organism-based
[10] = test system: Staphylococcus aureus; assay: Antimicrobial activity against Staphylococcus aureus NCIM 2079/ATCC 6538P at 1000 ug/mL after 24 hrs by disc diffusion method; type: functional, organism-based
[11] = test system: Staphylococcus aureus; assay: Antimicrobial activity against Staphylococcus aureus NCIM 2079/ATCC 6538P at 12.5 ug/mL after 24 hrs by disc diffusion method; type: functional; conditions: read-out: DIZ; summary of the method: as §1
[12] = test system: Escherichia coli; assay: Antimicrobial activity against Escherichia coli NCIM 2068/ATCC 11105 at 12.5 ug/mL after 24 hrs by disc diffusion method; type: functional; conditions: NCIM 2068/ATCC 11105, 24 h, read-out: DIZ; summary of the method: as §1
[13] = test system: Proteus vulgaris; assay: Antimicrobial activity against Proteus vulgaris NCIM 2027/ATCC 13315 at 12.5 ug/mL after 24 hrs by disc diffusion method; type: functional; conditions: NCIM 2027/ATCC 13315, 24 h, read-out: DIZ; summary of the method: as §1
[14] = test system: Proteus vulgaris; assay: Antimicrobial activity against Proteus vulgaris NCIM 2027/ATCC 13315 at 25 ug/mL after 24 hrs by disc diffusion method; type: functional; conditions: NCIM 2027/ATCC 13315, 24 h, read-out: DIZ; summary of the method: as §1
[15] = test system: Bacillus subtilis; assay: Antimicrobial activity against Bacillus subtilis NCIM 2063/ATCC 6633 at 12.5 ug/mL after 24 hrs by disc diffusion method; type: functional; conditions: NCIM 2063/ATCC 6633, 24 h, read-out: DIZ; summary of the method: as §1
[16] = test system: Staphylococcus aureus; assay: Antimicrobial activity against methicillin-resistant Staphylococcus aureus at 25 ug/mL after 24 hrs by disc diffusion method; type: functional, organism-based
[17] = test system: Bacillus subtilis; assay: Antimicrobial activity against Bacillus subtilis NCIM 2063/ATCC 6633 at 25 ug/mL after 24 hrs by disc diffusion method; type: functional; conditions: NCIM 2063/ATCC 6633, 24 h, read-out: DIZ; summary of the method: as §1
[18] = test system: Staphylococcus aureus; assay: Antimicrobial activity against Staphylococcus aureus NCIM 2079/ATCC 6538P at 25 ug/mL after 24 hrs by disc diffusion method; type: functional; conditions: read-out: DIZ; summary of the method: as §1
[19] = test system: Mycobacterium tuberculosis; assay: Antimycobacterial activity against multidrug-susceptible Mycobacterium tuberculosis H37Rv ATCC 27294 after 4 weeks; type: functional; conditions: H37Rv ATCC 27294, 672 h
Summary of the method: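 Lowenstein-Jensen proportion method. Drug at 6.25, 12.5, 25, 50 and 100 µg mL-1 in LJ medium slants, set overnight. Inoculated with 4 mg mL-1 suspension by 3 mm loop, 37 °C, 4 weeks. MIC is the lowest concentration fully inhibiting growth, by CFU versus medium, inoculated and DMSO controls. Three independent determinations.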

[20] = test system: Escherichia coli; assay: Antimicrobial activity against Escherichia coli NCIM 2068/ATCC 11105 at 25 ug/mL after 24 hrs by disc diffusion method; type: functional; conditions: NCIM 2068/ATCC 11105, 24 h, read-out: DIZ; summary of the method: as §1
[21] = test system: Staphylococcus aureus; assay: Antimicrobial activity against methicillin-resistant Staphylococcus aureus at 12.5 ug/mL after 24 hrs by disc diffusion method; type: functional, organism-based

Compound | diameter of the inhibition zone (DIZ) [1] | zone of inhibition at 50 µg/mL [2] [mm] | zone of inhibition at 1000 µg/mL [3] [mm] | diameter of the inhibition zone (DIZ) [4] | diameter of the inhibition zone (DIZ) [5] | zone of inhibition at 50 µg/mL [6] [mm] | zone of inhibition at 50 µg/mL [7] [mm] | zone of inhibition at 50 µg/mL [8] [mm] | diameter of the inhibition zone (DIZ) [9] | diameter of the inhibition zone (DIZ) [10] | zone of inhibition at 12.5 µg/mL [11] [mm] | zone of inhibition at 12.5 µg/mL [12] [mm] | zone of inhibition at 12.5 µg/mL [13] [mm] | zone of inhibition at 25 µg/mL [14] [mm] | zone of inhibition at 12.5 µg/mL [15] [mm] | diameter of the inhibition zone (DIZ) [16] | zone of inhibition at 25 µg/mL [17] [mm] | zone of inhibition at 25 µg/mL [18] [mm] | MIC [19] [µg/mL] | zone of inhibition at 25 µg/mL [20] [mm] | further results
CN(C)[C@@H]1C(O)=C(C(N)=O)C(=O)[C@@]2(O)C(O)=C3C(=O)c4c(O)cccc4[C@@](C)(O)[C@H]3C[C@@H]12 [TETRACYCLINE] | inactive | 20 | 15 | inactive | inactive | 22 | 21 | 25 | inactive | inactive | – | – | – | – | – | – | – | – | – | – | –
CCc1ccc(C2C(C(=O)Nc3ccccc3)=C(C)NC(C)=C2C(=O)Nc2ccccc2)cc1 | inactive | 21 | – | inactive | inactive | 16 | 16 | 15 | inactive | inactive | 8 | 10 | 9 | 14 | 11 | inactive | 13 | 11 | > 25 | 13 | diameter of the inhibition zone (DIZ) [3]: inactive; diameter of the inhibition zone (DIZ) [21]: inactive
NC(=O)c1cnccn1 [PYRAZINAMIDE] | – | – | – | – | – | – | – | – | – | – | – | – | – | – | – | – | – | – | 32 (≈ 260 µM) | – | –
CC1=C(C(=O)Nc2ccccc2)C(c2ccco2)C(C(=O)Nc2ccccc2)=C(C)N1 | inactive | 16 | 10 | inactive | inactive | 14 | 17 | 18 | inactive | inactive | 8 | 12 | 8 | 13 | 10 | inactive | 14 | 12 | > 25 | 15 | diameter of the inhibition zone (DIZ) [21]: inactive
